Assay results taken from ChEMBL document CHEMBL1134751, “Design and synthesis of ether analogues as potent and selective M2 muscarinic receptor antagonists” (Bioorg Med Chem Lett, 2001).

What was measured:
[1] = biological target: Muscarinic acetylcholine receptors; M1 & M2 (Homo sapiens) (UniProt P11229+P08172); assay: Ratio of binding affinity against Muscarinic acetylcholine receptor M1 to that of Muscarinic acetylcholine receptor M2; format: protein assay
[2] = biological target: T1, Muscarinic acetylcholine receptor M2 (Homo sapiens) (UniProt P08172); assay: Ratio of binding affinity against Muscarinic acetylcholine receptor M4 to that of Muscarinic acetylcholine receptor M2
T1 sequence (whole entry): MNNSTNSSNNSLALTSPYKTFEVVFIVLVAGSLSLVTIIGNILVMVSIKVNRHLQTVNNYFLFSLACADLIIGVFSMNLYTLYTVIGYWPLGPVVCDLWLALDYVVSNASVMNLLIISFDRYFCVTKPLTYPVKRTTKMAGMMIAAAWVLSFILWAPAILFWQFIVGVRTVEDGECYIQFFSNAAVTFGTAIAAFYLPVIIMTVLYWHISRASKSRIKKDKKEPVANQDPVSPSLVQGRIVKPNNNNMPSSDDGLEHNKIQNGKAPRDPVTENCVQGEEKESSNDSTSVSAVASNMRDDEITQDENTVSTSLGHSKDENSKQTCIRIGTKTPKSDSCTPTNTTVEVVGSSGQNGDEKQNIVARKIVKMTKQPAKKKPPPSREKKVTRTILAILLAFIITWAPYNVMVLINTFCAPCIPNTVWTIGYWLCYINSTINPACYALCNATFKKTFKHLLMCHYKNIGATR

[3] = biological target: Muscarinic acetylcholine receptors; M2 & M3 (Homo sapiens) (UniProt P20309+P08172); assay: Ratio of binding affinity against Muscarinic acetylcholine receptor M3 to that of Muscarinic acetylcholine receptor M2; format: protein assay
[4] = biological target: T1, Muscarinic acetylcholine receptor M2 (Homo sapiens); assay: Ratio of binding affinity against Muscarinic acetylcholine receptor M5 to that of Muscarinic acetylcholine receptor M2
[5] = biological target: T2, Muscarinic acetylcholine receptor M2 (Homo sapiens, UniProt P08172); assay: Binding affinity towards Muscarinic acetylcholine receptor M2 stably expressed in CHO-K1 cells using [3H]-QNB as radioligand; format: cell-based
T2 sequence (P08172 whole entry): T1 sequence (whole entry)
Procedure, shortened: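 Competition binding on membranes of clonal cells expressing receptor at 1–9 pmol/mg protein. Incubated with 180 pM [3H]QNB in 10 mM potassium phosphate pH 7.4 plus 1% DMSO and 0.4% methylcellulose for 120 min at rt to equilibrium. Non-specific binding defined with 0.5 mM atropine, protein set for 700–1500 cpm specific binding, then filtration separation. QNB Kd from saturation with 5–2500 pM [3H]QNB.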

Chain of Muscarinic acetylcholine receptors; M1 & M2 (Homo sapiens) (P11229 whole entry, looked up, one chain of several): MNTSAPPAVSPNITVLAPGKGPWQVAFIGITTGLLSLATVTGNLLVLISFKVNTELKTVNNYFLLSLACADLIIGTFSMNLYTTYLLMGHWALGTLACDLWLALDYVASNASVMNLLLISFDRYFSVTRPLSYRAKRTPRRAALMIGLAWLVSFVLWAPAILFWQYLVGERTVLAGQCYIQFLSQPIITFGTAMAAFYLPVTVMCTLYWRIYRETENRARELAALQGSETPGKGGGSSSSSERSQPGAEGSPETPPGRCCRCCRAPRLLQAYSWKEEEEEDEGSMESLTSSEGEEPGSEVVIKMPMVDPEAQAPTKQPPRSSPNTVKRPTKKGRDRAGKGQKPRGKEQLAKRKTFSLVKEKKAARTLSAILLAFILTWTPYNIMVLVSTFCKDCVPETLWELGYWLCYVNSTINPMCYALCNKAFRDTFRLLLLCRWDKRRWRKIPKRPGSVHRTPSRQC

| Structure (SMILES) | Ratio [1] | Ratio [2] | Ratio [3] | Ratio [4] | Ki [5] |
| --- | --- | --- | --- | --- | --- |
| O=C(COc1ccccc1)N1CCC(N2CCC(Oc3ccc(S(=O)(=O)c4ccc5c(c4)OCO5)cc3)CC2)CC1 | 8 | 3 | 5 | 13 | 59.5 nM |
| O=C(c1ccccc1)N1CCC(N2CCC(Oc3ccc(S(=O)(=O)c4ccc5c(c4)OCO5)cc3)CC2)CC1 | 18 | 6 | 6 | 15 | 1.6 nM |
| O=S(=O)(c1ccc(OC2CCN(C3CCN(S(=O)(=O)c4cccc5ccccc45)CC3)CC2)cc1)c1ccc2c(c1)OCO2 | 2 | 1 | 8 | 4 | 34.7 nM |
| O=C(c1cccc2ccccc12)N1CCC(N2CCC(Oc3ccc(S(=O)(=O)c4ccc5c(c4)OCO5)cc3)CC2)CC1 | 357 | 28 | 216 | 50 | 0.5 nM |
| CCOCC(=O)N1CCC(N2CCC(Oc3ccc(S(=O)(=O)c4ccc5c(c4)OCO5)cc3)CC2)CC1 | 6 | 2 | 5 | 13 | 17.9 nM |
| O=C(c1cccc2cccnc12)N1CCC(N2CCC(Oc3ccc(S(=O)(=O)c4ccc5c(c4)OCO5)cc3)CC2)CC1 | 9 | 2 | 10 | 4 | 12 nM |
| CCOC(=O)N1CCC(N2CCC(Oc3ccc(S(=O)(=O)c4ccc5c(c4)OCO5)cc3)CC2)CC1 | 4 | – | – | – | 6 nM |
| CCS(=O)(=O)N1CCC(N2CCC(Oc3ccc(S(=O)(=O)c4ccc5c(c4)OCO5)cc3)CC2)CC1 | 49 | 12 | 122 | 46 | 2 nM |
| O=S(=O)(c1ccc(OC2CCN(C3CCN(S(=O)(=O)Cc4ccccc4)CC3)CC2)cc1)c1ccc2c(c1)OCO2 | 19 | 4 | 12 | 1 | 15 nM |
| CC(C)OC(=O)N1CCC(N2CCC(Oc3ccc(S(=O)(=O)c4ccc5c(c4)OCO5)cc3)CC2)CC1 | 59 | 7 | 19 | 10 | 3.2 nM |
| O=C(c1ccnc2ccccc12)N1CCC(N2CCC(Oc3ccc(S(=O)(=O)c4ccc5c(c4)OCO5)cc3)CC2)CC1 | 140 | 18 | 117 | 1480 | 1 nM |
| O=C(c1cccc2ncccc12)N1CCC(N2CCC(Oc3ccc(S(=O)(=O)c4ccc5c(c4)OCO5)cc3)CC2)CC1 | 233 | 21 | 124 | 64 | 0.5 nM |
| CCCCS(=O)(=O)N1CCC(N2CCC(Oc3ccc(S(=O)(=O)c4ccc5c(c4)OCO5)cc3)CC2)CC1 | 35 | 4 | 50 | 35 | 6.9 nM |
| CCCS(=O)(=O)N1CCC(N2CCC(Oc3ccc(S(=O)(=O)c4ccc(OC)cc4)cc3)CC2)CC1 | – | – | – | – | 139 nM |
| Cc1cccc(C(=O)N2CCC(N3CCC(Oc4ccc(S(=O)(=O)c5ccc6c(c5)OCO6)cc4)CC3)CC2)c1C | 155 | 31 | 132 | 56 | 0.4 nM |
| Cc1ccsc1C(=O)N1CCC(N2CCC(Oc3ccc(S(=O)(=O)c4ccc5c(c4)OCO5)cc3)CC2)CC1 | 234 | 23 | 109 | 196 | 0.2 nM |
| CC(C)S(=O)(=O)N1CCC(N2CCC(Oc3ccc(S(=O)(=O)c4ccc5c(c4)OCO5)cc3)CC2)CC1 | 10 | 2 | 2 | 16 | 14 nM |
| O=C(Oc1ccccc1)N1CCC(N2CCC(Oc3ccc(S(=O)(=O)c4ccc5c(c4)OCO5)cc3)CC2)CC1 | 48 | 11 | 61 | 69 | 1.1 nM |
| CCCS(=O)(=O)N1CCC(N2CCC(Oc3ccc(S(=O)(=O)c4ccc5c(c4)OCO5)cc3)CC2)CC1 | 58 | 25 | 46 | 39 | 1.6 nM |
